Experimental data gathered from unrelated publications.
Each line is one published result; the experiments were not run side by side.
FLT3 D835H: Receptor-type tyrosine-protein kinase FLT3 (FLT3, Homo sapiens, UniProt P36888, D835H)
FLT3: Receptor-type tyrosine-protein kinase FLT3 (FLT3, Homo sapiens, UniProt P36888)
FLT3 autoinhibited: Receptor-type tyrosine-protein kinase FLT3, autoinhibited (FLT3, Homo sapiens, UniProt P36888)
FLT3 R834Q: Receptor-type tyrosine-protein kinase FLT3 (FLT3, Homo sapiens, UniProt P36888, R834Q)
FLT3 D835Y: Receptor-type tyrosine-protein kinase FLT3 (FLT3, Homo sapiens, UniProt P36888, D835Y)
FLT3 K663Q: Receptor-type tyrosine-protein kinase FLT3 (FLT3, Homo sapiens, UniProt P36888, K663Q)
FLT3 D835V/ITD: Receptor-type tyrosine-protein kinase FLT3 (FLT3, Homo sapiens, UniProt P36888, D835V/ITD)
FLT3 ITD: Receptor-type tyrosine-protein kinase FLT3 (FLT3, Homo sapiens, UniProt P36888, ITD)

| Compound | target | assay | conditions | endpoint | value |
| --- | --- | --- | --- | --- | --- |
| CC1CCCN1c1nccc(-c2cnn3ncccc23)n1 (stereo not drawn) | FLT3 D835H | binding | 1 µM | remaining binding | 90% |
| CN(c1ccnc(CNc2nc(Nc3ccc4c(c3)CC(=O)N4)ncc2C(F)(F)F)n1)S(C)(=O)=O | FLT3 D835H | cell-free assay, competition with immobilised ligand | 1 µM | remaining binding | 15% |
| CCN(CC)c1ccc(C2=NNC(=O)CC2C)cc1[N+](=O)[O-] (stereo not drawn) | FLT3 | enzyme activity, inhibitor | 10 µM | remaining activity | 89% |
| Cc1cnn2ncc(-c3ccnc(N(C)C)n3)c2c1 | FLT3 autoinhibited | binding | 1 µM | remaining binding | 84% |
| Cc1[nH]c(/C=C2\C(=O)Nc3ccc(F)cc32)c(C)c1C(=O)N[C@H]1CCN(C(=O)N(C)C)C1 | FLT3 | enzyme activity, inhibitor | 0.1 µM | remaining activity | 3% |
| O=C(NCCCN1CCOCC1)c1ccc(Nc2ncc(Cl)c(-c3ccc(Cl)s3)n2)cc1 | Receptor-type tyrosine-protein kinase FLT3 (FLT3, Homo sapiens, UniProt P36888, F691L/ITD) | binding, competition with immobilised ligand | 1 µM | remaining binding | 5.1% |
| COc1cc(Nc2c(C#N)cnc3cc(OCCCN4CCN(C)CC4)c(OC)cc23)c(Cl)cc1Cl | FLT3 | cell-free assay | 0.5 µM | remaining signal | 30.3% |
| Cc1sc(C(=O)NC2COC2)cc1-n1cc(NC(=O)Nc2c(F)cccc2Cl)cn1 | FLT3 | enzyme activity, inhibitor | 10 µM | remaining activity | 69.1% |
| Cc1ccc(C(=O)Nc2ccc(CN3CCN(C)CC3)c(C(F)(F)F)c2)cc1C#Cc1cnc2cccnn12 | Receptor-type tyrosine-protein kinase FLT3 (FLT3, Homo sapiens, UniProt P36888, N841I) | enzyme activity, inhibitor | 23.5 nM | remaining activity | 0% |
| Cc1cnc(Nc2ccc(C(=O)N3CCC(N4CCCC4)CC3)cc2)nc1-c1cc2ccccc2s1 | FLT3 R834Q | binding, competition with immobilised ligand | 1 µM | remaining binding | 6.2% |
| N[C@H]1CCN(c2nccc(-c3cnn4ncccc34)n2)C1 | FLT3 autoinhibited | binding | 1 µM | remaining binding | 99% |
| CCCOc1ccc(OC)c(F)c1C(=O)c1ccc(C(=O)N[C@@H]2CNC[C@H]2NC(=O)c2ccc3[nH]ncc3c2)cc1 | FLT3 | enzyme activity, inhibitor | 10 µM | remaining activity | 32% |
| Cc1ccc(C(=O)NCc2ccsc2)cc1C#Cc1cn(C(C)C)c2ncnc(N)c12 | FLT3 D835Y | enzyme activity, inhibitor | 1 µM | activity vs control | 118% |
| NS(=O)(=O)c1cc(NC(=O)Cc2ccccc2)ccc1Oc1cccc(Cl)c1 | Receptor-type tyrosine-protein kinase FLT3 (FLT3, Homo sapiens, UniProt P36888, D835V) | cell-free assay, competition with immobilised ligand | 1 µM | remaining binding | 86% |
| CCN(CC)CCNC(=O)c1c(C)[nH]c(/C=C2\C(=O)Nc3ccc(F)cc32)c1C | FLT3 | enzyme activity, inhibitor | 0.1 µM | remaining activity | 1% |
| O=C(Nc1cnn(-c2csc(C(=O)NC3COC3)c2)c1)Nc1c(F)cccc1Cl | FLT3 | enzyme activity, inhibitor | 5 µM | remaining activity | 99.2% |
| Cc1cc(NC(=O)c2cccc3cc(-c4cccc5[nH]nc(N)c45)ccc23)ccc1F | FLT3 D835Y | enzyme activity, inhibitor | 0.1 µM | activity vs control | 98% |
| NS(=O)(=O)c1cc(NC(=O)C2(c3ccccc3Cl)CC2)ccc1Oc1cccc(Cl)c1 | FLT3 R834Q | cell-free assay, competition with immobilised ligand | 1 µM | remaining binding | 100% |
| Cc1cnc(NC2CCOCC2)nc1-n1cnc(C(=O)NC(CN)c2cc(F)cc(Cl)c2)c1 (stereo not drawn) | FLT3 D835Y | enzyme activity, inhibitor, radiometric | 1 µM | remaining activity | 105% |
| O=C(c1ccc(Nc2ncc(Cl)c(-c3ccc(Cl)s3)n2)cc1)N1CCC(N2CCCC2)CC1 | FLT3 K663Q | binding, competition with immobilised ligand | 1 µM | remaining binding | 1.3% |
| Nc1ncnc2occ(-c3ccc(NC(=O)Nc4cc(C(F)(F)F)ccc4F)cc3)c12 | FLT3 | cell-free assay, inhibitor | 20 µM | remaining signal | 1.8% |

| Compound | target | assay | conditions | endpoint | value |
| --- | --- | --- | --- | --- | --- |
| CNC(=O)c1cc(Oc2ccc(NC(=O)Nc3ccc(Cl)c(C(F)(F)F)c3)cc2)ccn1 | FLT3 | cell-free assay | 0.5 µM | remaining signal | 9.22% |
| O=C1NC(c2ccccn2)Sc2ccccc21 (stereo not drawn) | FLT3 D835V/ITD | cell-free assay, competition with immobilised ligand | 1 µM | remaining binding | 83% |
| O=C1Nc2ccc(Cl)cc2C1=Cc1cc(Cl)c(O)c(Cl)c1 | FLT3 | cell-free assay | 0.5 µM | remaining signal | 26.5% |
| Fc1cccc(-n2cnc3c(NCc4nc5c(F)c(F)ccc5[nH]4)nc(N4CCOCC4)nc32)c1 | FLT3 D835H | binding, competition with immobilised ligand | 10 µM | binding vs control | 42% |
| COc1cc2c(Nc3ccc(Br)cc3F)ncnc2cc1OCC1CCN(C)CC1 | FLT3 | cell-free assay | 0.5 µM | remaining signal | 43.7% |
| CC(C)(C)c1nc(-c2cccc(NS(=O)(=O)c3c(F)cccc3F)c2F)c(-c2ccnc(N)n2)s1 | FLT3 | enzyme activity, inhibitor, radiometric | 1 µM | remaining activity | 117% |
| C[C@@H]1CCN(c2nccc(-c3cnn4ncccc34)n2)C1 | FLT3 D835H | binding | 1 µM | remaining binding | 100% |
| O=C1NC(=O)c2cc(Nc3ccc(F)cc3)c(Nc3ccc(F)cc3)cc21 | FLT3 | cell-free assay | 0.5 µM | remaining signal | 91.5% |
| O=C(c1ccc(Nc2ncc(Cl)c(-c3cc4ccccc4s3)n2)cc1)N1CCC(N2CCCC2)CC1 | FLT3 R834Q | binding, competition with immobilised ligand | 1 µM | remaining binding | 11% |
| COc1cc2ncnc(Nc3ccc(F)c(Cl)c3)c2cc1OCCCN1CCOCC1 | FLT3 | cell-free assay | 0.5 µM | remaining signal | 56.5% |
| Cc1c(C(=O)O)cc(-c2ccc(C3CCNCC3)cc2)c2ccc(-c3ccc(C(F)(F)F)cc3)cc12 | FLT3 R834Q | binding, competition with immobilised ligand | 1 µM | remaining binding | 100% |
| CC(C)(O)[C@H]1CC[C@H](Nc2ccc3ncc(-c4cccc(C(F)(F)F)c4)n3n2)CC1 | FLT3 | enzyme activity, inhibitor | 1 µM | remaining activity | 6.31% |
| c1cnn2ncc(-c3ccnc(N4CCC45COC5)n3)c2c1 | FLT3 R834Q | binding | 1 µM | remaining binding | 82% |
| C[C@H](NC(=O)c1cnc2n1[C@](C)(Cc1ccc(C#N)cc1)C(=O)N2c1cc(Cl)c(F)c(Cl)c1)C(=O)NC1(c2ccccn2)CC1 | FLT3 K663Q | cell-free assay, competition with immobilised ligand | 1 µM | remaining binding | 100% |
| O=C(c1ccc(Nc2nccc(-c3cc4ccccc4s3)n2)cc1)N1CCC(N2CCCC2)CC1 | FLT3 D835V/ITD | binding, competition with immobilised ligand | 1 µM | remaining binding | 8.3% |
| COc1ccnn2ncc(-c3ccnc(N(C)C)n3)c12 | FLT3 D835H | binding | 1 µM | remaining binding | 100% |
| CCCCN(CCCC)C(=O)CN1C[C@@H](c2cc(OC)c3c(c2)OCO3)[C@H](C(=O)O)[C@H]1CC(C)(C)CCC | FLT3 autoinhibited | cell-free assay, competition with immobilised ligand | 1 µM | remaining binding | 97.4% |
| Cc1ccc(NC(=O)c2ccc(C)c(C(F)(F)F)c2)cc1C#Cc1nn(C2CCC(O)CC2)c2ncnc(N)c12 (stereo not drawn) | FLT3 | cell-free assay | 10 µM | remaining signal | 73% |
| O=[N+]([O-])c1cccc2[nH]c(CNc3nc(N4CCOCC4)nc4c3ncn4-c3ccsc3)nc12 | FLT3 K663Q | binding, competition with immobilised ligand | 10 µM | binding vs control | 5.2% |
| C[C@H](c1ccc(F)cc1)N(Cc1cccc(C(=O)O)c1)C(=O)c1cnc2ccccc2c1 | FLT3 ITD | cell-free assay, competition with immobilised ligand | 1 µM | remaining binding | 100% |
| Cc1cnc(-c2ccc(-c3ccc(NC(=O)Nc4c(F)cc(F)cc4F)cc3F)c3c2C(=O)NC3)[nH]1 | FLT3 ITD | enzyme activity, inhibitor | 0.1 µM, 90 min | activity vs control | 6.2% |
